Experimental findings from ChEMBL document CHEMBL1240482, “Synthesis and antiproliferative evaluation of certain indeno[1,2-c]quinoline derivatives. Part 2” (J Med Chem, 2010) are described below.

Data set [1] has as its system HeLa. Description: Cytotoxicity against human HeLa cells after 48 hrs by MTT assay. It is filed as functional. Summed up: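 Cells grown in DMEM with 10% FBS at 37 °C and 5% CO2, seeded at 5 × 10^3 per well and allowed 24 h before drug. Serial dilutions from DMSO stocks applied for 48 h. MTT (2 mg/mL in PBS) added for 2 h, formazan dissolved in DMSO, absorbance read at 570 nm. GI50 interpolated by linear regression from at least three points in the 20-80% range; three independent experiments.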
In general terms: Tetrazolium dyes change colour on reduction, which living cells bring about.

For data set [2], the system named is HeLa. Description: Selectivity index, ratio of IC50 for human Detroit 551 cells to IC50 for human HeLa cells. The class given is functional.
In another data set the test system is Detroit 551. The data set can be described thus: Selectivity index, ratio of IC50 for human Detroit 551 cells to IC50 for human A549 cells. The class given is functional.
The target in data set [3] is T1, DNA topoisomerase 1 (Homo sapiens) (UniProt P11387).
T1 sequence (whole entry): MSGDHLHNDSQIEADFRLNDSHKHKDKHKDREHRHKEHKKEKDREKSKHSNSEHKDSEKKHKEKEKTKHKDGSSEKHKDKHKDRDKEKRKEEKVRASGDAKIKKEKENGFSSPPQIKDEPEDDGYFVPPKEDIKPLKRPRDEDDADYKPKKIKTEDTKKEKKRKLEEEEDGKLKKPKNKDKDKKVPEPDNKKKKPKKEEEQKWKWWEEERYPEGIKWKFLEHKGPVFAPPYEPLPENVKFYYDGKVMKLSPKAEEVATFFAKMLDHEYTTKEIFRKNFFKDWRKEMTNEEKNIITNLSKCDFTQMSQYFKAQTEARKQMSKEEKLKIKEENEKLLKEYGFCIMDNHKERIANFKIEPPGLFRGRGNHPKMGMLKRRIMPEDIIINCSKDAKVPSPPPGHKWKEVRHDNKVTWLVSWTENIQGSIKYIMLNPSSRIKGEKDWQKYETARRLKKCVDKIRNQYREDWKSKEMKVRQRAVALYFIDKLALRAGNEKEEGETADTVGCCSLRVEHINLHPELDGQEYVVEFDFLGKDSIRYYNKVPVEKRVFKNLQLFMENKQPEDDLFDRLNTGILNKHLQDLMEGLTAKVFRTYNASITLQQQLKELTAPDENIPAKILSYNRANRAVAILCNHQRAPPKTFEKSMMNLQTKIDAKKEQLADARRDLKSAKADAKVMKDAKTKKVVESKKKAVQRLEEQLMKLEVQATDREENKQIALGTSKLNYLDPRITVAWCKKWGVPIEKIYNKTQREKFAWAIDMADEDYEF
Description: Inhibition of human topoisomerase 1 assessed as decrease in pBR322 mobility on agarose gel at 10 uM by electrophoresis. The essentials: (§1)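 Enzyme preincubated with compound before DNA addition; reaction run 30 min at 37 °C and stopped with SDS. Products resolved on 1% agarose, stained with ethidium bromide, quantified by densitometry.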

The target of a further data set is T2, DNA topoisomerase 1 (Homo sapiens, UniProt P11387).
T2 sequence (P11387 whole entry): T1 sequence (whole entry)
Description: Inhibition of human topoisomerase 1 assessed as decrease in pBR322 mobility on agarose gel by electrophoresis. The essentials:
as §1

Data set [4] is described as follows: Mean retention time in CD1 mouse at 20 mg/ kg, po. The class given is ADME, organism-based. Details: dose 20 mg/ kg, route oral. Conditions: in vivo. The essentials:
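Male CD-1 (Crl.) mice, 22-24 g, fasted 4 h before dosing; single oral gavage of 20 mg/kg as a suspension in 0.5% methylcellulose/water, 10 mL/kg. Cardiac-puncture plasma (K-EDTA) taken predose to 27 h, three mice per time point; LC-MS/MS quantification.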

The subject of the next data set is Mus musculus. Description: Toxicity to BALB/c mouse assessed as survival rate at 10 mg/kg, iv. The class given is organism-based. The arrangement: dose 10 mg/kg, route intravenous. The note with it: in vivo. Summed up:
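Balb/C athymic nude mice (6-8 weeks, ~20 g) bearing subcutaneous BT483 breast xenografts (0.5 × 10^6 cells). Treatment began at ~500 mm3 tumour volume: cosolvent formulation diluted in 5% dextrose, iv at 10 or 20 mg/kg once daily for 14 days; controls received vehicle. 3 animals per group. Survival was assessed by Kaplan-Meier analysis at study end, p < 0.05.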

As for `COc1ccc2c(c1)/C(=N\OCCN1CCCC1)c1c-2c(O)nc2ccccc12`, the results for the GI50 in the data set on HeLa [1] (read-out: GI50) and in the data set on HeLa [1] (read-out: pGI50 (converted)) were 230 nM and 229 nM, respectively. In addition, the RatioGI50 with HeLa [2] was determined as 54.09; in the data set with Detroit 551 it was 13.98. For the same molecule, the inhibition – broadly, the drop in the measured response relative to a control, in per cent – in data set [3] stood at 71%. At DNA topoisomerase 1, the IC50 (in general, the concentration at which inhibition is half-maximal) was found to be 3760 nM. For the same molecule, the MRT (in general, the average time that molecules of a dose stay in the body) in data set [4] was 3.4 h. The Activity result in the data set with Mus musculus is recorded as “Non-toxic”.
